Source: the EternaBench riboswitch data

Test system: MS2 coat protein
Experiment: apparent Kd, MS2 coat protein; higher = weaker binding; RNA-MaP array; FMN 200 µM where present
In short: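 Green signal was scaled to red-channel RNA signal and control-cluster median Fmax, and the apparent Kd was taken as the median of filtered per-cluster binding-curve fits. The binding series used SNAP-549-labelled MS2 coat protein from 0.7 or 1.5 nM, doubling to 3 µM, on designs transcribed by stalled E. coli RNA polymerase on Illumina sequencing-chip clusters. Each series ran without and then with constant ligand in 100 mM Tris-HCl pH 7.5, 80 mM KCl, 4 mM MgCl2, BSA, DTT, yeast tRNA and Tween-20.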

[1] = designed as: OFF switch for flavin mononucleotide, no ligand
[2] = ligand present: flavin mononucleotide, designed as: OFF switch for flavin mononucleotide
[3] = designed as: ON switch for flavin mononucleotide, no ligand
[4] = ligand present: flavin mononucleotide, designed as: ON switch for flavin mononucleotide

Sequence | apparent Kd [1] [nM] | apparent Kd [2] [nM] | apparent Kd [3] [nM] | apparent Kd [4] [nM]
UGUAACCGAGGAUAUACAUGAGGAUCACCCAUGUAAUGUAGUAUAGUGUAUGUGAGGUGUAGAAGGUGGGAUGU | 75.6 | 71.6 |  | 
CUGUGACGGUGCGCAAGUGGACGUAGAAGGGUCACAUGAGGAUCACCCAUGUGGGCCUGCUAUUGACAGGAUAUACGUUCGUAC | 5.28 | 5 |  | 
CCAUCGAGUGUGAGGAUAUGCUGUUCGAAAGAGCAGCAGAAGGCACAUGAGGAUCACCCAUGUGGAUACGGUGG | 29.1 | 212 |  | 
UGUUGUAUUACAGGAUAUCUAUGAUUUUGAUUUAGAGAAGGGUAUUCACAUGAGGAUCACCCAUGUAUAUACGAGGAAGUUGUG |  |  | 51.2 | 54.4
GGAGGACAUGAGGAUCACCCAUGUGGAUGAUCGCUAGGAUAUGCGUGCGGGAGGAGUGGUGCAGAAGGAGUGGGAU |  |  | 350 | 272
UGCCGUUUAGGAUAUACAUGAGGAUCACCCAUGUGACAAACAUAUUUUACAAAACCAUGUAGAAGGAAACGGCA | 97.4 | 468 |  | 
AUAUACGUUGAGGAUAUGCGAAUAAGUAUAGUUGCAGAAGGCGACACAUGAGGAUCACCCAUGUUCAUGGACAC | 28.2 | 44.6 |  | 
GGAUAGGACAGAGGAUAUACGUGCUAGAGAUACUAGCAAAAUUUCCUCACAUGAGGAUCACCCAUGUAGAAGGCAGUCCUAUCG | 4.95 | 7.33 |  | 
ACGCUUUGGGAGAAGGUACUUUAAAUUUUUUCCACAUGAGGAUCACCCAUGUAAGGAUAUCCCAUCGUUAAAUAUUCUACAGCA | 8.4 | 7.06 |  | 
GCGAAUAACGAGGAUAUCGUAUCGGAAACGAUACGAGAAGGUGUAACAUGAGGAUCACCCAUGUUCCUCAACGC | 37.5 | 36.4 |  | 
GCCAGGAUGUGAGGAUAUGCUGAGGAUACCUCAGCAGAAGGCACAUGAGGAUCACCCAUGUACACUUAUCAUAAAUACCCUGGC | 13.5 | 18.1 |  | 
CAACUGUGAGGAUAUGGUGAGUAGUGCCUGAGCGCUGCUCACCAGAAGGCACAUGAGGAUCACCCAUGUAUAAC | 42.9 | 176 |  | 
GCGUUACAUGAGGAUCACCCAUGUGAGGAUAUGGUGCGGUACUGUCCUGUCGCGUACUCCAGAAGGCACGGGUG | 150 | 85.3 |  | 
UGUCGGAGCAGAGGAUAUUACAUGAGGAUCACCCAUGUAUGAACCAAUAGCUGGAAACAGCAACGUAAGAAGGCUGCUCCGACA | 6.75 | 47.2 |  | 
UGAUAACAUGUAGGAUAUCCAGCAUUGACCAUCGGAGAAGGACAUGAGGAUCACCCAUGUACCGAUACAAUGGGAUAUGGGAAU | 20.1 | 27.2 |  | 
ACCAUUUACUAAUCCUCUAUACAUGAGGAUCACCCAUGUUAUGAGGAUAUCAUCGUUCGCCGCGUUGAGAAGGCAUAGCAUUCG | 16.3 | 25.9 |  | 
AAGUAGAUCCGAGGAUAUACAAUCCGGAAACGGUACAUGAGGAUCACCCAUGUAGAAGGCGGAUCUACAGGUACUAAAGUACCA | 6.5 | 8.32 |  | 
AAGUCUGGACGAGGAUAUCAGUUGUAUCUGGCGUCAACAUGAGGAUCACCCAUGUUGCAAUAGGGUGAGAAGGCGUUUGGGCAA |  |  | 41.6 | 19.1
GAAAAGAAAGGAUAUACAGGGAAAUGAACCGCACGUAAACCACAUGAGGAUCACCCAUGUAGAAGGUUCAGUGC | 10.7 | 14.4 |  | 
AGAAGACAUGAGGAUCACCCAUGUGCACGUGGAGGAGGAUAUGCUAGUAGAAGAUAGAAUGCAGAAGGCCUAAGAA |  |  | 88 | 85.6
AGACGGAGCUGAGGAUAUACAUGAGGAUCACCCAUGUAAGAUCUCCAGGAAACUGGAGAUCAAAAGUAGAAGGCAGCUCCGUCA | 15.1 | 23.1 |  | 
GUAGUGUAUGUAGGAUAUGUGAAGCAAAGCUUCACAGAAGGACAUGAGGAUCACCCAUGUAUUGCAGUCAGCAAUCUGACUGCU | 41 | 145 |  | 
AGAUGACAAAGUCAUCUCGCGCAGACAUGAGGAUCACCCAUGUAGGAUAUAUUACUCAAAGAGUAAUAGAAGGACAUGUGUCUU | 33.5 | 91.7 |  | 
GGUUGUCAAAGACAACCUUAACGAACAUGAGGAUCACCCAUGUAGGAUAUGCUACUCAAAGAGUAGCAGAAGGACAUGUGUCUU | 30.8 | 156 |  | 

Sequence | apparent Kd [1] [nM] | apparent Kd [2] [nM] | apparent Kd [3] [nM] | apparent Kd [4] [nM]
CGUGCGUAUGUGAGGAUAUGCUGGUCCUUGGCUCGGCAGAAGGCACAUGAGGAUCACCCAUGUGGUGUCGUACA | 78.2 | 156 |  | 
UCGUAUACACAAGGAUAUCGAUGGCUUGUAGAUGCUACAUGAGGAUCACCCAUGUUUUUAUAUUGUGAGAAGGUGUAGUGUCGU |  |  | 141 | 221
UUGCUCAAUUGGGCAGGAACCUCACAUGAGGAUCACCCAUGUCAGGAUAUCCUAGUUUGGACGUAGGAGAAGGGACAGAGUAUC | 157 | 152 |  | 
GGAUAGGACAGAGGAUAUACGUGCUAGAGAUACUAGCAAAAUUUCAUCACAUGAGGAUCACCCAUGUAGAAGGCUGUCCUAUCG | 4.81 | 8.63 |  | 
CUUUUAUAAUAGAAGGUAGACUUUAUGAGGAUCACCCAUGUGUUGGUACUAAGGAUAUGUAGUAACAUGAGGAUCACCCAUGUU |  |  | 25.9 | 26.5
UAGCAUUGCCUUUGGUAGUGCCUUACAUGAGGAUCACCCAUGUAGGAUAUGGUAGGCUUUGCUUACCAGAAGGACAUGGUAAUU | 52.9 | 259 |  | 
UAUGUGUCAGGAUAUUAGUAGUGUGUGGAUACAUAUAUUGCUGAGAAGGGACAUGAGGAUCACCCAUGUACCUU | 16.2 | 17.5 |  | 
CUAGCAACAUGAGGAUCACCCAUGUAGGAUAUCGCUAUUGUAAUCAUGAAACAUGAUUACAAUAGCGAGAAGGACAUAUGCUAU | 8.33 | 9.83 |  | 
CGUUUAUUUAUUGGAUUAUAUUAUGAGGAUAUCAAUAUUUAUUACAUGAGGAUCACCCAUGUUAAUGAGAAGGCAUAAUUAACG |  |  | 9.99 | 6.68
AAAAAAAAAGUAGAGGAUAUCCGAGUGGUAACAUGAGGAUCACCCAUGUGAAGAAAGGAACAUGAGGAGAAGGCUACAAAAAAAAA |  |  | 46.6 | 16.6
ACAGACCAACAGAAGGGUGAGGUGUUGUUCUUCACAGGAUAUGUUGGCAACAUGAGGAUCACCCAUGUUGGUUUUGAAGUACGU |  |  | 16.3 | 4.68
CGUAGGAUCCAGAAGGCAUGAACAUGAGGAUCACCCAUGUGAAAACACAUGAGGAUAUGGAUCCUACGAAAAGUGCGAAAGCAC |  |  | 5.4 | 4.66
AUAUAGAUGGUCAGGAUAUGCUAGUGGUAACAGUAGCAGAAGGGACAUGAGGAUCACCCAUGUAGAUACUGCUC | 18 | 32.2 |  | 
AAAAAACAUGAGGAUCACCCAUGUCAAAAGACGUGAGGAUAUGUACAGACUUCGGUCUGUACAGAAGGCACGAAAA |  |  | 25.4 | 21.2
GAGUGACAUGAGGAUCACCCAUGUGAGGAUAUCGGACGGACCUUGUUGGCUUCCGCCGCGAGAAGGCACCUCGG | 43.9 | 40.2 |  | 
CGAAACUACGAGAAGGACAUGUGGUCCUUCAGUUACAUGAGGAUCACCCAUGUAGGAUAUCGUAGUUUCAGGAUCGUGAGAUCA | 37.4 | 7 |  | 
GGUGCACGCACAGGAUAUCCGGCGGAGCUCGUCGGAGAAGGGUGACAUGAGGAUCACCCAUGUACGUGCAAUCCAGUUUGAGAG |  |  | 23.8 | 28.3
UGUCGGAGCAGAGGAUAUUACAUGAGGAUCACCCAUGUAUGAAUCAAUAGCUGGAAACAGCAAUGUAAGAAGGCUGCUCCGACA | 7.86 | 26.6 |  | 
GUCUUGAUAGGAUAUACAUGAGGAUCACCCAUGUCCCACCCGUUACCUCUGGCCCUAUGUAGAAGGAUCGUCUG | 50.2 | 45.6 |  | 
GUCGAGUGAGGAUAUUGAAUCGGUGGCAGACCACACGAGCUCGAGAAGGCACAUGAGGAUCACCCAUGUGGGUC | 28.1 | 41.6 |  | 
AACGUCUUAGGAUAUACACUGGGACUUGCCAUGUGGGCCCUACAUGAGGAUCACCCAUGUAGAAGGAAGACAUG | 19.6 | 14 |  | 
CUGAUGUCAGGAUAUCAGAAAAGGUGCAAGGACGCACCAAAUGAGAAGGGACAUGAGGAUCACCCAUGUAAAAC | 25 | 122 |  | 
ACUAGUUGGUAAGGAUAUCCUACACUAUUCUGACCCGUGCAAGCUACAUGAGGAUCACCCAUGUGGGAGAAGGUGCGUCAACGU | 11 | 10.6 |  | 
AGCUGUGGCAGAGGAUAUACUACUAUAAUCCAUUGCAAAUAGCGAUGGACAUGAGGAUCACCCAUGUAGAAGGCUGUCUCAGCA | 38.9 | 153 |  | 
